pIC50, pKi: −log10 of the molar value.

The record followed here is ChEMBL document CHEMBL4020756, “Discovery of novel substituted benzo-anellated 4-benzylamino pyrrolopyrimidines as dual EGFR and VEGFR2 inhibitors” (Bioorg Med Chem Lett, 2017).

In data set [1] the target is Vascular endothelial growth factor receptor 2 (Homo sapiens, UniProt P35968). The experiment in a line: Inhibition of VEGFR2 (unknown origin) using poly(Glu,Tyr)4:1 as substrate in presence of [gamma-33P]-ATP after 60 mins by scintillation counting analysis. Particulars: for pKi: read-out: Ki; call rule not given here. Summed up: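 Radiometric ATP-competition assay at 30 °C for 60 min. Kinase was 20 ng/50 µL with Poly(Glu,Tyr)4:1 substrate at 125 ng/50 µL. Buffer was 70 mM HEPES-NaOH pH 7.5 with 3 mM MgCl2, 3 mM MnCl2, 3 µM orthovanadate, 1.2 mM DTT, 50 µg/mL PEG20000 and 15 µM [γ-33P]-ATP. The stop was 2% phosphoric acid, and 33Pi incorporation was counted by scintillation. Ten concentrations from 3 nM to 100 µM gave IC50.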
Vascular endothelial growth factor receptor 2, sequence (P35968 whole entry): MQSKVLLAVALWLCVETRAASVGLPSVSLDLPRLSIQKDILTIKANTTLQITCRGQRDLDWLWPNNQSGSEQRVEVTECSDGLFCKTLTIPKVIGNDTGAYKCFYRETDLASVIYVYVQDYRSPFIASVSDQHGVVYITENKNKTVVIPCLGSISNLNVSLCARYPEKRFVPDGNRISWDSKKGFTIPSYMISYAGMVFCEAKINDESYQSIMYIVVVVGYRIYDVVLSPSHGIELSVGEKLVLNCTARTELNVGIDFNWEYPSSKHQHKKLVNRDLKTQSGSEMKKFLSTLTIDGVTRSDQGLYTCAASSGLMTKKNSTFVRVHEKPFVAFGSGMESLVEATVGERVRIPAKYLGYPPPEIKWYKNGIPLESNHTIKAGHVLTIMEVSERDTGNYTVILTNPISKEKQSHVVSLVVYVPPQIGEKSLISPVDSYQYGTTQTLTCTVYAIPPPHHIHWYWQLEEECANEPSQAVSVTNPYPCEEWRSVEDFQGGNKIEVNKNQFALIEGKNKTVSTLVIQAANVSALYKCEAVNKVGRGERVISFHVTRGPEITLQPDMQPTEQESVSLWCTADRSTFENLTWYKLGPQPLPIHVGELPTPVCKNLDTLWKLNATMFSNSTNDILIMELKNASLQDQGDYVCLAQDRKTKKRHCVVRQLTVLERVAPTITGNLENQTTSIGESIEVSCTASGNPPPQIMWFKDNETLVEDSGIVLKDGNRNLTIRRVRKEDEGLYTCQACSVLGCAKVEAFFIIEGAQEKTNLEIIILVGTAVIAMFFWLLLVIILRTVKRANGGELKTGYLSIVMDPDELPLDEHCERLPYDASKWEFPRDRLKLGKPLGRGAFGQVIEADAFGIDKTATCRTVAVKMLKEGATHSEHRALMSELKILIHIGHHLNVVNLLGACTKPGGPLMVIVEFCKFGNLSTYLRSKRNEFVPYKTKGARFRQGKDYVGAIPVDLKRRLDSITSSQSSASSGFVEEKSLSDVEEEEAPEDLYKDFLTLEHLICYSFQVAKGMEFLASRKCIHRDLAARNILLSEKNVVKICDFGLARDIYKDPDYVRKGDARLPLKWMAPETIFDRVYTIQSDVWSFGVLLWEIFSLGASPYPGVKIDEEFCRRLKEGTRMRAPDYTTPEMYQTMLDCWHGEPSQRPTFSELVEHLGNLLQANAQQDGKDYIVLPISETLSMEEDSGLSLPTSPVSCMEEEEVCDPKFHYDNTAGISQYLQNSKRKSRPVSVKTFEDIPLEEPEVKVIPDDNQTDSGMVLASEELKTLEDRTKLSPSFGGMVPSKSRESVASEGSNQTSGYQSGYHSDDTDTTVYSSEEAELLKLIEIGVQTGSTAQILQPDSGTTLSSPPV

For data set [2], the target named is Epidermal growth factor receptor (Homo sapiens, UniProt P00533). The experiment in a line: Inhibition of EGFR (unknown origin) using poly(Glu,Tyr)4:1 as substrate in presence of [gamma-33P]-ATP after 60 mins by scintillation counting analysis.
Epidermal growth factor receptor, sequence (P00533 whole entry): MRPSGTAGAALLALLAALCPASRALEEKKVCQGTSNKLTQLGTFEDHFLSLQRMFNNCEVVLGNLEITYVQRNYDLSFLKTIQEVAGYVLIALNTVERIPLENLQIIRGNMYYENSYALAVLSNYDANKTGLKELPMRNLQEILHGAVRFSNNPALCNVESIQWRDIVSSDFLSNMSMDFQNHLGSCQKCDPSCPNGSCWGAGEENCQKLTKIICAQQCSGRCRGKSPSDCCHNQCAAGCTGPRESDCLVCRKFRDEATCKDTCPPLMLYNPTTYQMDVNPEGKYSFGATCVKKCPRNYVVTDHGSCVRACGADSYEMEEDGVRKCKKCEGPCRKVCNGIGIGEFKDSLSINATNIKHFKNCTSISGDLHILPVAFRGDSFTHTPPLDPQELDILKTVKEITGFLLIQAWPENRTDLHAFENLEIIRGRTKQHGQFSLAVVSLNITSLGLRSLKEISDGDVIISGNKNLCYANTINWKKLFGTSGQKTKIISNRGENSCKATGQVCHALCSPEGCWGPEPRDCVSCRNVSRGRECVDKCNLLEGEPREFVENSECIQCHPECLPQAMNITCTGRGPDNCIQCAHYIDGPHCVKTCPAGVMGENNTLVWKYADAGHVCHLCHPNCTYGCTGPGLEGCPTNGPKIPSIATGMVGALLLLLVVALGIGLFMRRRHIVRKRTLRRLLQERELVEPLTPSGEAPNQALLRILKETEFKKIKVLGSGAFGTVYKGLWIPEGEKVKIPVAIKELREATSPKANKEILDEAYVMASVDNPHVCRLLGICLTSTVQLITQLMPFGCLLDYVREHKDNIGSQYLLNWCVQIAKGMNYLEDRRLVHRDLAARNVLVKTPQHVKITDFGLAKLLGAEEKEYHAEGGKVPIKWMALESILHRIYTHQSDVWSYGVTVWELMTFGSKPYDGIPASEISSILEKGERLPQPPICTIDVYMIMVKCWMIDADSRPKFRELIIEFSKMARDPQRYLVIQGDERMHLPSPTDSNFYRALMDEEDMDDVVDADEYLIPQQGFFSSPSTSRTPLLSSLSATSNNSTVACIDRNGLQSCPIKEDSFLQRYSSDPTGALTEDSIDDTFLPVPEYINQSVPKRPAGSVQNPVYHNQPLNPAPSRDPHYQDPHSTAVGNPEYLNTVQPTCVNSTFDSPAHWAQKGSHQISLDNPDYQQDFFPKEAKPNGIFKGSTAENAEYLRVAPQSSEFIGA
A further data set concerns Hs-578T. Description: Growth inhibition of human Hs578T cells at 10 uM after 48 hrs by sulforhodamine assay relative to control. Type of data set: functional. Particulars: read-out: GI. Summed up: (§1)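 Tested at a single 10 µM concentration in the NCI tumour cell panel screen. Growth inhibition was read by sulforhodamine B staining.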
For a further data set, the system named is BT-549. Description: Growth inhibition of human BT549 cells at 10 uM after 48 hrs by sulforhodamine assay relative to control. The class given is functional. Particulars: BT-549, 48 h, read-out: GI. The method, boiled down: as §1
The subject of another data set is MDA-MB-231. Description: Growth inhibition of human MDA-MB-231 cells at 10 uM after 48 hrs by sulforhodamine assay relative to control. Particulars: MDA-MB-231, 48 h, read-out: GI. The class given is functional. The method, boiled down:
as §1

A further data set concerns HOP-92. Description: Growth inhibition of human HOP92 cells at 10 uM after 48 hrs by sulforhodamine assay relative to control. Type of data set: functional. Particulars: HOP-92, 48 h, read-out: GI. The method, boiled down:
as §1

In the next data set the test system is NCI-H460. Description: Growth inhibition of human NCI-H460 cells at 10 uM after 48 hrs by sulforhodamine assay relative to control. Particulars: NCI-H460, 48 h, read-out: GI. The class given is functional. Summed up:
as §1

The test system of the next data set is MDA-MB-468. Description: Growth inhibition of human MDA-MB-468 cells at 10 uM after 48 hrs by sulforhodamine assay relative to control. Type of data set: functional. Particulars: MDA-MB-468, 48 h, read-out: GI. The method, boiled down:
as §1

Another data set deals with HOP-62. The experiment in a line: Growth inhibition of human HOP62 cells at 10 uM after 48 hrs by sulforhodamine assay relative to control. Type of data set: functional. Particulars: HOP-62, 48 h, read-out: GI. The method, boiled down: as §1
The next data set has as its target Wee1-like protein kinase (Homo sapiens, UniProt P30291). Description: Inhibition of Wee1 (unknown origin). Summed up:
(§2)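 ATP-competition kinase assay run at several inhibitor concentrations. Reduced phosphorylation of the kinase substrate was measured by scintillation counting, and IC50 values were derived.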

Data set [3] deals with Death-associated protein kinase 1 (Homo sapiens, UniProt P53355). Description: Inhibition of DAPK1 (unknown origin). The method, boiled down: as §2
Death-associated protein kinase 1, sequence (P53355 whole entry): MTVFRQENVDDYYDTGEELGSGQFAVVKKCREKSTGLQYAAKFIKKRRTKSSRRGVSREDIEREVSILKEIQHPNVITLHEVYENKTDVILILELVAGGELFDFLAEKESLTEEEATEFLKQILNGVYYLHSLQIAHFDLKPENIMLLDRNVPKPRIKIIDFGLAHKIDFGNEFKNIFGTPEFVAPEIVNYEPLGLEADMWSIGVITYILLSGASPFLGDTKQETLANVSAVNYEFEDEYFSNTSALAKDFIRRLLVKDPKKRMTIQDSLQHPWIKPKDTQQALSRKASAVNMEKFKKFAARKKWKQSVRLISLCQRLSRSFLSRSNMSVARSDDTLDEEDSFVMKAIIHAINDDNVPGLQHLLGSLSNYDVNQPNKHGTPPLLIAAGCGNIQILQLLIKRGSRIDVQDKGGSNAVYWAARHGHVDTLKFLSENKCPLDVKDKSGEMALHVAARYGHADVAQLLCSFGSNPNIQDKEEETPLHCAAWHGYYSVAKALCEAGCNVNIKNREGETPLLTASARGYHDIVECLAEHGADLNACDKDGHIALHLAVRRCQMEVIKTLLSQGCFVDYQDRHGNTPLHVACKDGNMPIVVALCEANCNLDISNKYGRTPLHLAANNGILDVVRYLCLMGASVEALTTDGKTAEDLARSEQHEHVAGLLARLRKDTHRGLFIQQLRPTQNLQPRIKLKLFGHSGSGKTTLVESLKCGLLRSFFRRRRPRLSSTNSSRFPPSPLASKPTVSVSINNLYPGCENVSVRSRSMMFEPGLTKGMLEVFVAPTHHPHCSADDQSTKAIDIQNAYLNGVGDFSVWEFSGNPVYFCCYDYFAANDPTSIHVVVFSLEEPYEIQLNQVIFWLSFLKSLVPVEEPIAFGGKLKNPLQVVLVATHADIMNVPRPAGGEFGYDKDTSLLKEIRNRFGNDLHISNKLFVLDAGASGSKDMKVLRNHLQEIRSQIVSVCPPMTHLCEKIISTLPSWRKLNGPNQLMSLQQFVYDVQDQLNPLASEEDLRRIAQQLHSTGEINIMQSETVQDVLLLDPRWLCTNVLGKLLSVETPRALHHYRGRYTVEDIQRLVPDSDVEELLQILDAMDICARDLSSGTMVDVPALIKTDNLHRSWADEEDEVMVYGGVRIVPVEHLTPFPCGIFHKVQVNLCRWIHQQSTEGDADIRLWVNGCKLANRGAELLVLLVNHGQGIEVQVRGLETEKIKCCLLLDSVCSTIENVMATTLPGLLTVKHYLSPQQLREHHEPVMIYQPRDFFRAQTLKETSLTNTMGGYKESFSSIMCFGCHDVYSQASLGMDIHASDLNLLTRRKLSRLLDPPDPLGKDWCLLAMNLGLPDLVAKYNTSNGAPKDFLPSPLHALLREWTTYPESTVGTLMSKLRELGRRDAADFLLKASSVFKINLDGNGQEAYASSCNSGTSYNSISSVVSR
For another data set, the target named is Myotonin-protein kinase (Homo sapiens, UniProt Q09013). The experiment in a line: Inhibition of DMPK (unknown origin). The method, boiled down:
as §2

Data set [4] deals with Serine/threonine-protein kinase MARK1 (Homo sapiens, UniProt Q9P0L2). The experiment in a line: Inhibition of MARK1 (unknown origin). The method, boiled down:
as §2

Data set [5] concerns the target Activin receptor type-1-like (Homo sapiens, UniProt P37023). Description: Inhibition of ALK1 (unknown origin). Summed up:
as §2

Data set [6] addresses Tyrosine-protein kinase ABL1 (Homo sapiens, UniProt P00519). The experiment in a line: Inhibition of c-Abl (unknown origin). Summed up: as §2
The target in data set [7] is Dual specificity mitogen-activated protein kinase kinase 1 (Homo sapiens, UniProt Q02750). Description: Inhibition of MEK1 (unknown origin). Summed up: as §2
A short description of data set [8]: Solubility of the compound in pH 7.5 HEPES-NaOH buffer at > 100 uM. The class given is physicochemical.
The target in data set [9] is Protein kinase C alpha type (Homo sapiens, UniProt P17252). Description: Inhibition of PKC alpha (unknown origin). Summed up: as §2
For data set [10], the target named is Interleukin-1 receptor-associated kinase 1 (Homo sapiens, UniProt P51617). Description: Inhibition of IRAK (unknown origin). The method, boiled down:
as §2

In data set [11] the target is Mitogen-activated protein kinase kinase kinase 2 (Homo sapiens, UniProt Q9Y2U5). The experiment in a line: Inhibition of MEKK2 (unknown origin). Summed up: as §2
Data set [12] deals with Mitogen-activated protein kinase kinase kinase 21 (Homo sapiens, UniProt Q5TCX8). Description: Inhibition of MLK4 (unknown origin). The method, boiled down:
as §2

The target of data set [13] is Casein kinase I isoform alpha (Homo sapiens, UniProt P48729). The experiment in a line: Inhibition of CK1 alpha (unknown origin). Summed up:
as §2

Data set [14] deals with Tyrosine-protein kinase JAK2 (Homo sapiens, UniProt O60674). The experiment in a line: Inhibition of JAK2 (unknown origin). Summed up:
as §2

Tyrosine-protein kinase JAK2, sequence (O60674 whole entry): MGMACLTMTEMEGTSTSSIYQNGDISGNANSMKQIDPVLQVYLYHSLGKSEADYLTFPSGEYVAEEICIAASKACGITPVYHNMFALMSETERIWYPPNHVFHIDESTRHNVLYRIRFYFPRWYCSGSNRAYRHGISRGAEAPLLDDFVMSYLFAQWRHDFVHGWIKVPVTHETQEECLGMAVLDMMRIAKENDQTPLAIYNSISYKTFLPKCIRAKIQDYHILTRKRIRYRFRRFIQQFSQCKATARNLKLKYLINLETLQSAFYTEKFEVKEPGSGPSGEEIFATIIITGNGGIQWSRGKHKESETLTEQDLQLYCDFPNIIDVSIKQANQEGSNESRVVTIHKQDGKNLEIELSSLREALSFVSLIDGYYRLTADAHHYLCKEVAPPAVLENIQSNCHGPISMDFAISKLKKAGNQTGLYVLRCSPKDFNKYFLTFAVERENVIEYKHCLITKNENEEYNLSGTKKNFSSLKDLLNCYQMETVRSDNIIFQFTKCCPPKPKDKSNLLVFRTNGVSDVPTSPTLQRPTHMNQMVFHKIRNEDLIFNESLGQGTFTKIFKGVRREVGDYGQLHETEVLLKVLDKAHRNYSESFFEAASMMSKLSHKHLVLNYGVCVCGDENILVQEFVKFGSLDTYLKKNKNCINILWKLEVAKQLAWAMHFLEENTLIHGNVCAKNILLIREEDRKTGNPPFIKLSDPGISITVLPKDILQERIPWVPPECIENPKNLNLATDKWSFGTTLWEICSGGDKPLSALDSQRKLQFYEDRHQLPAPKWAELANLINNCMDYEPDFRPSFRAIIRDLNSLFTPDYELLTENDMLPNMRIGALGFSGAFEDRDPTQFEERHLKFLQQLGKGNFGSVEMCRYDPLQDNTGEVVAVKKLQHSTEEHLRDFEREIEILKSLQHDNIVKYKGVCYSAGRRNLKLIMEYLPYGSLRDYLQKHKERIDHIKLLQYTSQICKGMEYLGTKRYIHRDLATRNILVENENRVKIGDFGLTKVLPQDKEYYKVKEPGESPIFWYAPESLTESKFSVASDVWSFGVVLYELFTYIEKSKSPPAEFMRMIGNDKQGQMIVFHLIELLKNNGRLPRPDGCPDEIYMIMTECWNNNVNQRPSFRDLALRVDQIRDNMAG

As a reminder, the pKi is the negative decadic logarithm of the Ki, by convention in mol/L. Consider `Nc1nc(NCc2ccccc2)c2c(n1)[nH]c1ccc(O)cc12`, for which the pKi in data set [1] was 5.56; in [2] it was 6.15.
The matching figures for `Nc1nc(NCCc2ccccc2)c2c(n1)[nH]c1ccc(O)cc12`: 5.35 and 6.19.
For `Nc1nc(NCc2ccc(Cl)cc2)c2c(n1)[nH]c1ccc(O)cc12`, the inhibition of growth at 10 µM in the data set on Hs-578T came to 33%; with BT-549, 24%; in the data set with MDA-MB-231, 65%; in the data set on HOP-92, 57%; in the data set on NCI-H460, 25%; with MDA-MB-468 it was 71%. In addition, the inhibition of growth at 10 µM in the data set with HOP-62 came to 31%. Besides, the negative-log Ki (pKi) is 5.49 in [1] and 7.10 in data set [2].
Consider `COc1ccc(CNc2nc(N)nc3[nH]c4ccc(O)cc4c23)cc1OC`, for which the results for the pKi in data set [1] and in [2] were 4.96 and 5.43, respectively.
Consider `Nc1nc(NCc2ccccc2)c2c(n1)[nH]c1cc(Br)c(O)cc12`, for which the Ki result in data set [1] is reported as “Not Active”. In addition, the pKi in [2] is 6.43.
Regarding `Nc1nc(NCc2cccc(Cl)c2)c2c(n1)[nH]c1ccc(O)cc12`, in data set [2], the negative-log Ki (pKi) was 6.54.
For the compound `COc1ccc(CNc2nc(N)nc3[nH]c4cc(C)c(O)cc4c23)cc1`, the negative logarithm of the Ki (pKi) in data set [2] was 5.23.
On to `COc1cc2[nH]c3nc(N)nc(NCc4ccccc4)c3c2cc1O`, for which the pKi is 4.87 in [1] and 6.21 in data set [2].
The matching figures for `Cc1ccc(CNc2nc(N)nc3[nH]c4ccc(O)cc4c23)cc1`: 5.49 and 7.05.
Regarding `Cc1cc2[nH]c3nc(N)nc(NCc4ccc(Cl)cc4)c3c2cc1O`, the Ki result in data set [1] is on record as “Not Active”. In addition, the pKi in [2] was 6.96.
As for `Cc1cc2[nH]c3nc(N)nc(NCc4cccc(Cl)c4)c3c2cc1O`, the pKi in data set [2] is 6.05.
As for `COc1cccc(CNc2nc(N)nc3[nH]c4ccc(O)cc4c23)c1`, the negative logarithm of the Ki (pKi) in data set [1] is 5.40; in [2], 5.90.
As to `C[C@@H](Nc1nc(N)nc2[nH]c3ccc(O)cc3c12)c1ccccc1`, the pKi in [1] was 5.71; in [2], 6.04.
Consider `Nc1nc(NCc2ccccc2)c2c(n1)[nH]c1cc(Cl)c(O)cc12`, for which the inhibition of growth at 10 µM is 16% in the data set on Hs-578T; 21% in the data set on BT-549; 34% with MDA-MB-231; 19% in the data set on HOP-92; 5% in the data set on NCI-H460; 28% with MDA-MB-468. Also, the inhibition of growth at 10 µM in the data set with HOP-62 stood at 20%. Besides, in data set [1], the Ki entry was “Not Active”. Besides, the pKi in data set [2] was 6.57.
Turning to `COc1ccccc1CNc1nc(N)nc2[nH]c3cc(C)c(O)cc3c12`, the negative-log Ki (pKi) in [1] is 5.14; in data set [2], 5.39.
The matching figures for `Cc1cc2[nH]c3nc(N)nc(NCc4ccccc4)c3c2cc1O`: 5.32 and 6.19.
Broadly, the pIC50 is −log10 of the IC50, conventionally taken in molar units. For the compound `Cc1ccc(CNc2nc(N)nc3[nH]c4cc(C)c(O)cc4c23)cc1`, the negative logarithm of the IC50 (pIC50) (against Wee1-like protein kinase; in data set [3]; against Myotonin-protein kinase; in data set [4]; in data set [5]; in data set [6]) was below 4.00 each time. The pIC50 in data set [7], in data set [9], in data set [10], in [11], in [12] and in data set [13] was below 4.00 each time. In data set [14], this compound gave a pIC50 below 4.00. Further, in [1], the Ki entry is listed as “Not Active”. Also, in [2], the pKi was 5.25. Also, in [8], the solubility result is “Soluble”.
As for `C[C@H](Nc1nc(N)nc2[nH]c3ccc(O)cc3c12)c1ccccc1`, the results for the pKi in data set [1] and in data set [2] were 5.38 and 6.28, respectively.
Turning to `COc1ccc(CNc2nc(N)nc3[nH]c4ccc(O)cc4c23)cc1`, in data set [2], the pKi is 6.92.
As for `COc1ccccc1CNc1nc(N)nc2[nH]c3ccc(O)cc3c12`, the inhibition of growth at 10 µM in the data set on Hs-578T is 41%; with BT-549, 37%; with MDA-MB-231, 73%; in the data set with HOP-92 it was 66%; in the data set with NCI-H460, 82%; in the data set on MDA-MB-468, 55%. The inhibition of growth at 10 µM with HOP-62 was found to be 63%. Moreover, the pKi in data set [1] is 6.07; in data set [2], 5.73.
